Drawing on ChEMBL document CHEMBL1932980, “Structure-activity relationships of 2-amino-3-aroyl-4-[(4-arylpiperazin-1-yl)methyl]thiophenes. Part 2: Probing the influence of diverse substituents at the phenyl of the arylpiperazine moiety on allosteric enhancer activity at the A₁ adenosine receptor” (Bioorg Med Chem, 2012), this text covers Activity, inhibition and fold change (FC) for twelve compounds.

Assay [1] concerns the target T1, Adenosine receptor A1 (Homo sapiens) (UniProt P30542).
T1 sequence (whole entry): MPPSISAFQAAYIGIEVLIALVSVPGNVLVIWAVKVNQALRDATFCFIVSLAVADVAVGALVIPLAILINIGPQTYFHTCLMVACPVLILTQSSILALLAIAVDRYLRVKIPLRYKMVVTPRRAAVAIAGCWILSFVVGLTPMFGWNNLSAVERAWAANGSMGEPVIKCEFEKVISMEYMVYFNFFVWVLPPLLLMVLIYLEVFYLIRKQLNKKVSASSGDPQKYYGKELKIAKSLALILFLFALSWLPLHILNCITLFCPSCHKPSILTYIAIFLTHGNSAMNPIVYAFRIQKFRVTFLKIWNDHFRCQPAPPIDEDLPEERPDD
As to the kind of experiment: Allosteric enhancer activity at recombinant human A1 adenosine receptor expressed in CHO cells assessed as change in forskolin-induced cAMP production at 0.01 uM after 6 mins by radioimmunoassay. It counts as functional, cell-based. The essentials:
(§1)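 hA1CHO cells (about 8000 fmol/mg protein) thawed from low-passage stocks, grown in Ham's F-12 with 10% FBS and G-418, then plated 48 h. Test compound at 0.01, 0.1, 1 or 10 µM with CPA (0.05–0.1 nM) for 6 min at 36 °C. Stopped with HCl (final 50 mM). cAMP in acidified extracts measured by radioimmunoassay. Reference enhancer run in each experiment. Four experiments per concentration.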

The target in assay [2] is T1, Adenosine receptor A1 (Homo sapiens). Nature of the assay: Allosteric enhancer activity at recombinant human A1 adenosine receptor expressed in CHO cells assessed as change in forskolin-induced cAMP production at 0.1 uM after 6 mins by radioimmunoassay. It counts as functional, cell-based. Put shortly: as §1
For orientation: Cyclic AMP is a second messenger, typically raised through Gs and lowered through Gi signalling.

Assay [3] has the same target. As to the kind of experiment: Allosteric enhancer activity at recombinant human A1 adenosine receptor expressed in CHO cells assessed as change in forskolin-induced cAMP production at 1 uM after 6 mins by radioimmunoassay. It counts as functional, cell-based. Put shortly:
as §1

Assay [4] shares this target. Nature of the assay: Allosteric enhancer activity at recombinant human A1 adenosine receptor expressed in CHO cells assessed as change in forskolin-induced cAMP production at 10 uM after 6 mins by radioimmunoassay. It counts as functional, cell-based. Put shortly: as §1
Assay [5] shares this target. As to the kind of experiment: Displacement of [3H]DPCPX from recombinant human A1 adenosine receptor expressed in CHO cells at 10 uM after 120 mins by scintillation counting. It counts as cell-based. The essentials: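 Membranes from hA1CHO cells incubated with 1 nM [3H]DPCPX in 50 mM Tris–HCl pH 7.4 at 25 °C for 120 min. Compound added from a 100-fold DMSO stock, so 1% DMSO final, also present in controls. Bound ligand separated on GF/B filters and counted by scintillation. Result given as % of control specific binding.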
In general terms: In a radioligand displacement assay an active substance lowers the binding of a labelled ligand.

For assay [6], the target named is Adenosine receptor A2a (Homo sapiens) (UniProt P29274). As to the kind of experiment: Displacement of [3H]ZM241385 from recombinant human A2A adenosine receptor expressed in CHO cells at 10 uM after 60 mins by scintillation counting. It counts as cell-based. The essentials:
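Membranes from hA2ACHO cells incubated with 1 nM [3H]ZM 241385 in 50 mM Tris–HCl, 10 mM MgCl2, pH 7.4 at 4 °C for 60 min. Compound added from a 100-fold DMSO stock, 1% DMSO final, also in controls. Separated by GF/B filtration and counted by scintillation. Result given as % of control specific binding.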

Assay [7] concerns the target T2, Adenosine receptor A3 (Homo sapiens) (UniProt P0DMS8).
T2 sequence (whole entry): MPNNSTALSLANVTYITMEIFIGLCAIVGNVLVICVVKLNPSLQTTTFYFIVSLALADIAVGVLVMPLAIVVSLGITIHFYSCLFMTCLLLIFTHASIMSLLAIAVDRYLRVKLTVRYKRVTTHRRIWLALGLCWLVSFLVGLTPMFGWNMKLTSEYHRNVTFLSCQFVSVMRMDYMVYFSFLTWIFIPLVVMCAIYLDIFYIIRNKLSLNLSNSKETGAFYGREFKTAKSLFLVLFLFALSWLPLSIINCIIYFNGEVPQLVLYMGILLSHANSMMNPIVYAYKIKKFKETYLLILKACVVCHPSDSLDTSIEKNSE
Nature of the assay: Displacement of [3H]MRE3008F20 from recombinant human A3 adenosine receptor expressed in CHO cells at 10 uM after 120 mins by scintillation counting. It counts as cell-based. The essentials: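 Membranes from hA3CHO cells incubated with 2 nM [3H]MRE 3008F20 in 50 mM Tris–HCl, 10 mM MgCl2, 1 mM EDTA, pH 7.4 at 4 °C for 120 min. Compound added from a 100-fold DMSO stock, 1% DMSO final, also in controls. Separated by GF/B filtration and counted by scintillation. Result given as % of control specific binding.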

In assay [8] the target is T1, Adenosine receptor A1 (Homo sapiens). As to the kind of experiment: Binding affinity to recombinant human A1 adenosine receptor allosteric site expressed in CHO cells assessed as [3H]CCPA Bmax shift at 10 uM after 90 mins relative to control. It counts as cell-based. Put shortly: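 Saturation binding of [3H]CCPA (0.05–20 nM) to hA1CHO membranes. Membranes pretreated with adenosine deaminase 3 UI/mL for 30 min at 37 °C. Run in triplicate, 90 min at 25 °C, in 50 mM Tris–HCl pH 7.4, with or without test compound at final 10 µM. Nonspecific binding taken with 1 µM R-PIA. Bmax fitted by LIGAND. Shift is the fold of Bmax increase over control.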

Assay [9] has the same target. Nature of the assay: Binding affinity to recombinant human A1 adenosine receptor allosteric site expressed in CHO cells assessed as [3H]DPCPX Bmax shift at 10 uM after 90 mins relative to control. It counts as cell-based. The essentials: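 Saturation binding of [3H]DPCPX (0.05–20 nM) to hA1CHO membranes, run in triplicate, 90 min at 25 °C, in 50 mM Tris–HCl pH 7.4, with or without test compound at final 10 µM. Nonspecific binding taken with 1 µM DPCPX. KD and Bmax fitted by LIGAND. Shift is the fold of Bmax increase over control.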

For assay [10] the target is unchanged. Nature of the assay: Binding affinity to recombinant human A1 adenosine receptor allosteric site expressed in CHO cells assessed as potentiation of CCPA-induced [3H]DPCPX displacement at 10 uM after 90 mins relative to control. It counts as cell-based. Put shortly: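 Competition of CCPA (0.01 nM–1 µM) against 1 nM [3H]DPCPX on hA1CHO membranes, run in triplicate, 90 min at 25 °C, in 50 mM Tris–HCl pH 7.4, with or without test compound at 10 µM. Nonspecific binding taken with 1 µM DPCPX. Ki by Cheng–Prusoff. Shift = Ki(CCPA)/Ki(CCPA + 10 µM compound).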

Adenosine receptor A2a (Homo sapiens), sequence (P29274 whole entry): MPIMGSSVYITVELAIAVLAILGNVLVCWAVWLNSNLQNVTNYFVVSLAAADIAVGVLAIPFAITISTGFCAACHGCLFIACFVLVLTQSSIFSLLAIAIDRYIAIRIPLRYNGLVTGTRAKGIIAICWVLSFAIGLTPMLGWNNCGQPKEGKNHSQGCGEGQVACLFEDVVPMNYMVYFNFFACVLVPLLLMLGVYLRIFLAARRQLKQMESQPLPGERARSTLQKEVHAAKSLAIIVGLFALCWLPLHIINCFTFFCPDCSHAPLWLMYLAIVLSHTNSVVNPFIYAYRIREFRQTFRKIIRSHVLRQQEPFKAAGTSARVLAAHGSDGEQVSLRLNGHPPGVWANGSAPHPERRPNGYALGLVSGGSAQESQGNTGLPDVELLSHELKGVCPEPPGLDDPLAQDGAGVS

Take `Nc1scc(CN2CCN(C(=O)Cc3ccc(Cl)cc3)CC2)c1C(=O)c1ccc(Cl)cc1`: the Activity in assay [1] was 2.1%; in assay [2] it was 0%; in assay [3], -8.1%; in assay [4], -42%. Besides, the inhibition came to 1% in assay [5], 0% in assay [6] and 0% in assay [7]. The results for the fold change (FC) in [8], in assay [9] and in assay [10] were 1.5, 0.9 and 1.5, respectively.
On to `Nc1scc(CN2CCN(c3cccc(F)c3F)CC2)c1C(=O)c1ccc(Cl)cc1`, for which the Activity in assay [1] is -13%; in assay [2] it was -5.2%; in assay [3] it was -66%; in assay [4], -79%. For the same compound, the inhibition in assay [5], in assay [6] and in [7] was 0% throughout. For the same compound, the fold change (FC) in assay [8] stood at 4.8; in assay [9], 1; in assay [10], 4.
For `Nc1scc(CN2CCN(c3ccc(F)c(Cl)c3)CC2)c1C(=O)c1ccc(Cl)cc1`, the Activity is 4.2% in assay [1], -21% in assay [2], -60% in assay [3] and -78% in [4]. The inhibition in [5], in assay [6] and in assay [7] was 0% each time. Further, the fold change (FC) in [8] amounted to 7; in assay [9], 1.1; in assay [10] it was 5.5.
For the compound `CC(C)N1CCN(Cc2csc(N)c2C(=O)c2ccc(Cl)cc2)CC1`, the Activity in assay [1] is -1%; in [2], 3.6%; in [3], 7.3%; in assay [4] it was -7.4%. In addition, the inhibition in [5], in assay [6] and in [7] was 0% each time. For the same compound, the fold change (FC) in [8] stood at 1.1; in [9], 0.9; in assay [10], 1.2.
On to `Nc1scc(CN2CCN(c3cccc(F)c3)CC2)c1C(=O)c1cccc(C(F)(F)F)c1`, for which the Activity was -11% in assay [1], -12% in assay [2], -35% in assay [3] and -62% in [4]. Further, the inhibition in [5], in assay [6] and in assay [7] was 0% in each case. Besides, the fold change (FC) in assay [8] came out at 6; in [9], 1.1; in assay [10], 4.7.
Consider `Nc1scc(CN2CCN(Cc3ccc(Cl)cc3)CC2)c1C(=O)c1ccc(Cl)cc1`, for which the Activity in assay [1] is -2.2%; in assay [2], 4.2%; in assay [3], -43%; in assay [4] it was -82%. The values for the inhibition in assay [5], in [6] and in assay [7] were 0%, 1% and 0%, respectively. For the same compound, the fold change (FC) in [8] worked out at 4.5; in assay [9], 1; in assay [10], 3.7.
As for `Nc1scc(CN2CCN(c3ccc(C(F)(F)F)cc3)CC2)c1C(=O)c1cccc(C(F)(F)F)c1`, the Activity in assay [1] was -12%; in [2], -11%; in [3] it was -27%; in [4] it was -47%. Also, the inhibition in assay [5], in assay [6] and in [7] was 0% in each case. The fold change (FC) in assay [8] stood at 4.4; in [9], 1; in assay [10], 3.4.
With `Nc1scc(CN2CCN(c3cccc(Cl)c3)CC2)c1C(=O)c1ccc(Cl)cc1`, the Activity in assay [1] is -3.1%; in assay [2], -20%; in [3], -59%; in [4] it was -77%. Also, the inhibition in assay [5] turned out to be 0%; in [6], 0%; in assay [7], 1%. Further, the fold change (FC) came out at 4.4 in [8], 1 in assay [9] and 3.7 in assay [10].
As to `Nc1scc(CN2CCN(c3c(F)cccc3F)CC2)c1C(=O)c1cccc(C(F)(F)F)c1`, the Activity in assay [1] was found to be 2.1%; in [2], 1.3%; in [3], 1.3%; in assay [4], 4%. Besides, the inhibition in [5], in assay [6] and in assay [7] was 0% in each case. Also, the figures for the fold change (FC) in assay [8], in assay [9] and in assay [10] were 1.1, 0.9 and 1.2, respectively.
Take `Nc1scc(CN2CCN(c3c(F)cccc3F)CC2)c1C(=O)c1ccc(Cl)cc1`: the Activity is -12% in assay [1], -23% in assay [2], -65% in assay [3] and -80% in assay [4]. Further, the inhibition in assay [5] came out at 1%; in assay [6], 1%; in assay [7] it was 4%. For the same compound, the fold change (FC) in assay [8] was found to be 6.3; in assay [9] it was 1.1; in assay [10], 5.
For the compound `Nc1scc(CN2CCN(c3ccc(F)cc3F)CC2)c1C(=O)c1ccc(Cl)cc1`, the Activity in assay [1] was 0%; in [2], -17%; in [3] it was -66%; in [4], -82%. In addition, the results for the inhibition in assay [5], in assay [6] and in assay [7] were 1%, 0% and 0%, respectively. For the same compound, the figures for the fold change (FC) in assay [8], in [9] and in [10] were 6.1, 1 and 4.8, respectively.
As for `Nc1scc(CN2CCN(CCc3ccc(Cl)cc3)CC2)c1C(=O)c1ccc(Cl)cc1`, the Activity was 1.2% in [1], -3.1% in assay [2], -32% in assay [3] and -76% in [4]. For the same compound, the inhibition in assay [5] came to 1%; in assay [6], 0%; in assay [7] it was 2%. In addition, the fold change (FC) was determined as 3.1 in [8], 1 in [9] and 3.4 in assay [10].

One may read the inhibition as the drop in the measured response relative to a control, in per cent.
